Format in all cases: functional
The nature of assay [1]: Antioxidant activity against ABTS radical assessed as TEAC units. The essentials: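 ABTS radical cation solution diluted in PBS pH 7.4 to A734 0.70, equilibrated at 30 °C. Samples in methanol at 0.3, 0.5, 1, 1.5 and 2 mM; reaction started by adding diluted ABTS to sample. Percent inhibition of A734 versus methanol blank plotted against concentration, in triplicate. Value is Trolox concentration with the same capacity as 1 mM sample.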

The nature of assay [2]: Antioxidant activity against beta-carotene and linoleic acid assessed as inhibition of bleaching of beta-carotene at 60 mins by autooxidation assay. Also noted: concentration or dose not given beside the values. The essentials:
(§1)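 Heat-induced oxidation of an aqueous emulsion of β-carotene, linoleic acid and Tween 20, held at 50 °C for 3 h. β-Carotene bleaching was followed by A470 at intervals. AA = [1 − (A0 − At)/(A00 − A0t)] × 100, taking absorbances with and without test sample at start and at time t. Run in triplicate; BHT served as positive control.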

Assay [3] in a line: Antioxidant activity against beta-carotene and linoleic acid assessed as inhibition of bleaching of beta-carotene at 120 mins by autooxidation assay. Also noted: concentration or dose not given beside the values. The essentials:
as §1

The term inhibition denotes the percentage by which the read-out fell short of the control.

Regarding `O=c1c(O)c(-c2ccc(O)c(O)c2)oc2cc(O)cc(O)c12`, the Activity in assay [1] was 2.6 mM.
In the case of `O=C1[C@@H](c2ccc(O)cc2)Oc2cc(O)cc(O)c2[C@@]12c1c(O)cc(O)cc1[C@H](O)[C@H]2c1ccc(O)cc1`, the Activity in assay [1] was found to be 1.04 mM; in assay [2], 40.6%; in assay [3], 43.4%.
The matching figures for `O=C1Oc2cc(O)c3c(c2[C@]12c1c(O)cc(O)cc1O[C@@H]2c1ccc(O)cc1)O[C@H](c1ccc(O)cc1)[C@H](O)C3`: 1.79 mM, 24.4% and 51%.
Take `COc1c(O)cc(/C=C/c2cc(O)cc(O)c2)cc1O`: the values for the Activity in assay [1], in assay [2] and in assay [3] were 2.25 mM, 3.1% and 2.9%, respectively.
As for `COc1c(O)cc(/C=C/c2cc(O)cc(O)c2)c2c1OC(=O)[C@@]21c2c(O)cc(O)cc2O[C@@H]1c1ccc(O)cc1`, the figures for the Activity in assay [1], in assay [2] and in assay [3] were 1.85 mM, 74.3% and 79.3%, respectively.
The matching figures for `O=C1Oc2cc(O)cc(/C=C/c3ccc(O)cc3)c2[C@@]12c1c(O)cc(O)cc1O[C@@H]2c1ccc(O)cc1`: 0.96 mM, 52.6% and 72.1%.
For the compound `COc1c(O)cc(/C=C/c2cc(O)cc3c2[C@]2(C(=O)O3)c3c(O)cc(O)cc3O[C@@H]2c2ccc(O)cc2)cc1O`, the Activity in assay [1] is 1.42 mM; in assay [3] it was 66.2%. In addition, the inhibition in assay [2] came to 66.4%.
As for `O=C1Oc2cc(O)cc(/C=C/c3ccc(O)cc3)c2[C@]12c1c(O)cc(O)cc1O[C@@H]2c1ccc(O)cc1`, the figures for the Activity in assay [1], in assay [2] and in assay [3] were 1.09 mM, 76.3% and 72.1%, respectively.
In the same order, the values of `Oc1ccc(/C=C/c2cc(O)cc(O)c2)cc1` are 1.9 mM, 24.9% and 45.9%.
The matching figures for `COc1c(O)cc(/C=C/c2cc(O)cc3c2[C@@]2(C(=O)O3)c3c(O)cc(O)cc3O[C@@H]2c2ccc(O)cc2)cc1O`: 1.6 mM, 59.5% and 71.7%.

These data come from ChEMBL document CHEMBL1151213, “Yucca schidigera bark: phenolic constituents and antioxidant activity” (J Nat Prod, 2004).
